Several values for one entry are separate records, joined by “and”; a condition that tells them apart may be missing. Identical values can stand only once.
System: U2OS
Assay: Multiplex assay against U2OS
Assay type: toxicity, cell-based
Conditions: human
How it was run: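 With compound added, live cells were imaged on a CQ1 microscope at 37°C and 5% CO2; staining with Hoechst33342, BioTracker Green Microtubule Cytoskeleton Dye, MitoTracker Red and Annexin V Alexa Fluor 680 had been done at seeding. The CellPathfinder machine-learning gating scheme split cells into Hoechst high-intensity objects or normal cells, normal cells into healthy, pyknosed or fragmented nuclei, and pyknosed cells into mitotic or apoptotic. The tubulin, mitochondrial-mass and membrane-permeability phenotypes are per cents of healthy-nucleus cells.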

[1] = 12 h, 1 µM, compound concentration 1 uM, replicate 1
[2] = 12 h, 1 µM, compound concentration 1 uM, replicate 2
[3] = 24 h, 1 µM, compound concentration 1 uM, replicate 1
[4] = 24 h, 1 µM, compound concentration 1 uM, replicate 2
[5] = 12 h, 10 µM, compound concentration 10 uM, replicate 1
[6] = 12 h, 10 µM, compound concentration 10 uM, replicate 2
[7] = 24 h, 10 µM, compound concentration 10 uM, replicate 1
[8] = 24 h, 10 µM, compound concentration 10 uM, replicate 2
[9] = 48 h, 1 µM, compound concentration 1 uM, replicate 1
[10] = 48 h, 1 µM, compound concentration 1 uM, replicate 2
[11] = 48 h, 10 µM, compound concentration 10 uM, replicate 1
[12] = 48 h, 10 µM, compound concentration 10 uM, replicate 2

With `C[C@H]1Oc2cc(cnc2N)-c2c(nn(C)c2C#N)CN(C)C(=O)c2ccc(F)cc21` [LORLATINIB] the “Population Apoptotic (%)” value [1] was 53% and 37%, the “Population Healthy Nuclei (%)” value [1] was 88% and 89% and the “Population Hoechst High Intensity Objects (%)” value [1] was 2% and 3%. For the same molecule, the “Population Membrane Permeable-Phenotype (%)” value [1] was 14%, the “Population Mitochondria Different-Phenotype (%)” value [1] was 20% and 32% and the “Population Mitotic Cells (%)” value [1] was 46% and 62%. The “Population Normal (%)” value [1] was 97% and 96%, the “Population Pyknosed Nuclei (%)” value [1] was 6% and 4% and the “Population Tubulin-Different-Phenotype (%)” value [1] was 15% and 22%. For the same molecule, the “Total Cell Count” value [1] was 195 and 218, the “Population Apoptotic (%)” value [2] was 25% and 0% and the “Population Healthy Nuclei (%)” value [2] was 84% and 77%. For the same molecule, the “Population Hoechst High Intensity Objects (%)” value [2] was 11% and 9%, the “Population Membrane Permeable-Phenotype (%)” value [2] was 15% and 8% and the “Population Mitochondria Different-Phenotype (%)” value [2] was 35% and 38%. The “Population Mitotic Cells (%)” value [2] was 75% and 100%, the “Population Normal (%)” value [2] was 88% and 90% and the “Population Pyknosed Nuclei (%)” value [2] was 10% and 2%. For the same molecule, the “Population Tubulin-Different-Phenotype (%)” value [2] was 26% and 35%, the “Total Cell Count” value [2] was 129 and 122 and the “Population Apoptotic (%)” value [3] was 57% and 38%. For the same molecule, the “Population Fragmented Nuclei (%)” value [3] was 6% and 5%, the “Population Healthy Nuclei (%)” value [3] was 86% and 87% and the “Population Hoechst High Intensity Objects (%)” value [3] was 2%. For the same molecule, the “Population Membrane Permeable-Phenotype (%)” value [3] was 11% and 7%, the “Population Mitochondria Different-Phenotype (%)” value [3] was 22% and 25% and the “Population Mitotic Cells (%)” value [3] was 42% and 61%. The “Population Normal (%)” value [3] was 97%, the “Population Pyknosed Nuclei (%)” value [3] was 6% and 7% and the “Population Tubulin-Different-Phenotype (%)” value [3] was 16% and 28%. The “Total Cell Count” value [3] was 254 and 277, the “Population Apoptotic (%)” value [4] was 55% and 21% and the “Population Fragmented Nuclei (%)” value [4] was 9% and 18%. The “Population Healthy Nuclei (%)” value [4] was 81% and 70%, the “Population Hoechst High Intensity Objects (%)” value [4] was 9% and 6% and the “Population Membrane Permeable-Phenotype (%)” value [4] was 14% and 8%. The “Population Mitochondria Different-Phenotype (%)” value [4] was 33% and 41%, the “Population Mitotic Cells (%)” value [4] was 44% and 78% and the “Population Normal (%)” value [4] was 90% and 93%. For the same molecule, the “Population Pyknosed Nuclei (%)” value [4] was 8% and 10%, the “Population Tubulin-Different-Phenotype (%)” value [4] was 31% and the “Total Cell Count” value [4] was 140 and 145.

For `O=C1NC(=O)C(c2cnc3ccccn23)=C1c1cn2c3c(cc(F)cc13)CN(C(=O)N1CCCCC1)CC2` [LY-2090314], the “Population Apoptotic (%)” value [1] was 37%, the “Population Fragmented Nuclei (%)” value [1] was 8% and the “Population Healthy Nuclei (%)” value [1] was 74%. The “Population Hoechst High Intensity Objects (%)” value [1] was 8%, the “Population Membrane Permeable-Phenotype (%)” value [1] was 5% and the “Population Mitochondria Different-Phenotype (%)” value [1] was 31%. The “Population Mitotic Cells (%)” value [1] was 62%, the “Population Normal (%)” value [1] was 91% and the “Population Pyknosed Nuclei (%)” value [1] was 17%. For the same molecule, the “Population Tubulin-Different-Phenotype (%)” value [1] was 38%, the “Total Cell Count” value [1] was 121 and the “Population Apoptotic (%)” value [2] was 80%. The “Population Fragmented Nuclei (%)” value [2] was 3%, the “Population Healthy Nuclei (%)” value [2] was 87% and the “Population Hoechst High Intensity Objects (%)” value [2] was 12%. For the same molecule, the “Population Membrane Permeable-Phenotype (%)” value [2] was 6%, the “Population Mitochondria Different-Phenotype (%)” value [2] was 16% and the “Population Mitotic Cells (%)” value [2] was 20%. The “Population Normal (%)” value [2] was 87%, the “Population Pyknosed Nuclei (%)” value [2] was 9% and the “Population Tubulin-Different-Phenotype (%)” value [2] was 22%. The “Total Cell Count” value [2] was 85, the “Population Apoptotic (%)” value [5] was 60% and the “Population Fragmented Nuclei (%)” value [5] was 13%. The “Population Healthy Nuclei (%)” value [5] was 73%, the “Population Hoechst High Intensity Objects (%)” value [5] was 18% and the “Population Membrane Permeable-Phenotype (%)” value [5] was 44%. The “Population Mitochondria Different-Phenotype (%)” value [5] was 95%, the “Population Mitotic Cells (%)” value [5] was 40% and the “Population Normal (%)” value [5] was 81%. The “Population Pyknosed Nuclei (%)” value [5] was 13%, the “Population Tubulin-Different-Phenotype (%)” value [5] was 99% and the “Total Cell Count” value [5] was 153. For the same molecule, the “Population Apoptotic (%)” value [6] was 100%, the “Population Fragmented Nuclei (%)” value [6] was 9% and the “Population Healthy Nuclei (%)” value [6] was 74%. For the same molecule, the “Population Hoechst High Intensity Objects (%)” value [6] was 10%, the “Population Membrane Permeable-Phenotype (%)” value [6] was 40% and the “Population Mitochondria Different-Phenotype (%)” value [6] was 96%. For the same molecule, the “Population Mitotic Cells (%)” value [6] was 0%, the “Population Normal (%)” value [6] was 89% and the “Population Pyknosed Nuclei (%)” value [6] was 16%. The “Population Tubulin-Different-Phenotype (%)” value [6] was 96%, the “Total Cell Count” value [6] was 63 and the “Population Apoptotic (%)” value [3] was 36%. The “Population Fragmented Nuclei (%)” value [3] was 13%, the “Population Healthy Nuclei (%)” value [3] was 64% and the “Population Hoechst High Intensity Objects (%)” value [3] was 3%. The “Population Membrane Permeable-Phenotype (%)” value [3] was 3%, the “Population Mitochondria Different-Phenotype (%)” value [3] was 21% and the “Population Mitotic Cells (%)” value [3] was 63%. For the same molecule, the “Population Normal (%)” value [3] was 96%, the “Population Pyknosed Nuclei (%)” value [3] was 21% and the “Population Tubulin-Different-Phenotype (%)” value [3] was 25%. For the same molecule, the “Total Cell Count” value [3] was 124, the “Population Apoptotic (%)” value [4] was 80% and the “Population Fragmented Nuclei (%)” value [4] was 4%. For the same molecule, the “Population Healthy Nuclei (%)” value [4] was 87%, the “Population Hoechst High Intensity Objects (%)” value [4] was 13% and the “Population Membrane Permeable-Phenotype (%)” value [4] was 7%. The “Population Mitochondria Different-Phenotype (%)” value [4] was 22%, the “Population Mitotic Cells (%)” value [4] was 20% and the “Population Normal (%)” value [4] was 86%. The “Population Pyknosed Nuclei (%)” value [4] was 8%, the “Population Tubulin-Different-Phenotype (%)” value [4] was 18% and the “Total Cell Count” value [4] was 82. The “Population Apoptotic (%)” value [7] was 71%, the “Population Fragmented Nuclei (%)” value [7] was 20% and the “Population Healthy Nuclei (%)” value [7] was 59%. The “Population Hoechst High Intensity Objects (%)” value [7] was 18%, the “Population Membrane Permeable-Phenotype (%)” value [7] was 62% and the “Population Mitochondria Different-Phenotype (%)” value [7] was 98%. The “Population Mitotic Cells (%)” value [7] was 28%, the “Population Normal (%)” value [7] was 81% and the “Population Pyknosed Nuclei (%)” value [7] was 19%. For the same molecule, the “Population Tubulin-Different-Phenotype (%)” value [7] was 100%, the “Total Cell Count” value [7] was 171 and the “Population Apoptotic (%)” value [8] was 81%. The “Population Fragmented Nuclei (%)” value [8] was 11%, the “Population Healthy Nuclei (%)” value [8] was 64% and the “Population Hoechst High Intensity Objects (%)” value [8] was 4%. For the same molecule, the “Population Membrane Permeable-Phenotype (%)” value [8] was 37%, the “Population Mitochondria Different-Phenotype (%)” value [8] was 96% and the “Population Mitotic Cells (%)” value [8] was 18%. For the same molecule, the “Population Normal (%)” value [8] was 95%, the “Population Pyknosed Nuclei (%)” value [8] was 24% and the “Population Tubulin-Different-Phenotype (%)” value [8] was 96%. The “Total Cell Count” value [8] was 72, the “Population Apoptotic (%)” value [9] was 55% and the “Population Fragmented Nuclei (%)” value [9] was 15%. The “Population Healthy Nuclei (%)” value [9] was 63%, the “Population Hoechst High Intensity Objects (%)” value [9] was 3% and the “Population Membrane Permeable-Phenotype (%)” value [9] was 7%. The “Population Mitochondria Different-Phenotype (%)” value [9] was 22%, the “Population Mitotic Cells (%)” value [9] was 44% and the “Population Normal (%)” value [9] was 96%. The “Population Pyknosed Nuclei (%)” value [9] was 21%, the “Population Tubulin-Different-Phenotype (%)” value [9] was 12% and the “Total Cell Count” value [9] was 117. For the same molecule, the “Population Apoptotic (%)” value [10] was 72%, the “Population Fragmented Nuclei (%)” value [10] was 8% and the “Population Healthy Nuclei (%)” value [10] was 79%. For the same molecule, the “Population Hoechst High Intensity Objects (%)” value [10] was 7%, the “Population Membrane Permeable-Phenotype (%)” value [10] was 11% and the “Population Mitochondria Different-Phenotype (%)” value [10] was 17%. The “Population Mitotic Cells (%)” value [10] was 27%, the “Population Normal (%)” value [10] was 92% and the “Population Pyknosed Nuclei (%)” value [10] was 12%. For the same molecule, the “Population Tubulin-Different-Phenotype (%)” value [10] was 19%, the “Total Cell Count” value [10] was 82 and the “Population Apoptotic (%)” value [11] was 95%. The “Population Fragmented Nuclei (%)” value [11] was 33%, the “Population Healthy Nuclei (%)” value [11] was 39% and the “Population Hoechst High Intensity Objects (%)” value [11] was 20%. The “Population Membrane Permeable-Phenotype (%)” value [11] was 68%, the “Population Mitochondria Different-Phenotype (%)” value [11] was 93% and the “Population Mitotic Cells (%)” value [11] was 5%. The “Population Normal (%)” value [11] was 79%, the “Population Pyknosed Nuclei (%)” value [11] was 26% and the “Population Tubulin-Different-Phenotype (%)” value [11] was 100%. For the same molecule, the “Total Cell Count” value [11] was 221, the “Population Apoptotic (%)” value [12] was 83% and the “Population Fragmented Nuclei (%)” value [12] was 12%. The “Population Healthy Nuclei (%)” value [12] was 72%, the “Population Hoechst High Intensity Objects (%)” value [12] was 11% and the “Population Membrane Permeable-Phenotype (%)” value [12] was 48%. The “Population Mitochondria Different-Phenotype (%)” value [12] was 89%, the “Population Mitotic Cells (%)” value [12] was 16% and the “Population Normal (%)” value [12] was 88%. For the same molecule, the “Population Pyknosed Nuclei (%)” value [12] was 15%, the “Population Tubulin-Different-Phenotype (%)” value [12] was 89% and the “Total Cell Count” value [12] was 93.
